Converted amounts (≈) assume the structure as drawn.
Assays:
CHO = experiment: Cytotoxicity against CHO cells; format: cell-based; conditions: Cricetulus griseus
Cytochrome P450 2E1 = Cytochrome P450 2E1 (Homo sapiens, UniProt P05181); experiment: Inhibition of CYP2E1 in human liver microsomes assessed as chlorzoxazone 6-hydroxylation after 20 mins by LC-MS/MS analysis; format: ADME
Cytochrome P450 2B6 = target: T1, Cytochrome P450 2B6 (Homo sapiens, UniProt P20813); experiment: Inhibition of CYP2B6 in human liver microsomes assessed as bupropion hydroxylation after 20 mins by LC-MS/MS analysis; format: ADME
T1 sequence (P20813 whole entry): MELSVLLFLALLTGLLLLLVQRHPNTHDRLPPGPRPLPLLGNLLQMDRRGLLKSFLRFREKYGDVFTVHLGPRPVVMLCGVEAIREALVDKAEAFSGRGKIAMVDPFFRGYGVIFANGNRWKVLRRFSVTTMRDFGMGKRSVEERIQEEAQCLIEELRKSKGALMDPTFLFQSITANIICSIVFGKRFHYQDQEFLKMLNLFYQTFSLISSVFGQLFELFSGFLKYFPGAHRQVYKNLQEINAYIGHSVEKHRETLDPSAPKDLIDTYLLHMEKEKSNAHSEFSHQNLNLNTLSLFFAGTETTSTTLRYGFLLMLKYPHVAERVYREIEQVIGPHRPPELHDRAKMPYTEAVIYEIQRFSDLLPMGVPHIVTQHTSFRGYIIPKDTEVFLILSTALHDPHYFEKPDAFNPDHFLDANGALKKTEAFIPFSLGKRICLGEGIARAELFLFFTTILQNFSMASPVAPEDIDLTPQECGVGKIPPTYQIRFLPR

Cytochrome P450 2A6 = target: T2, Cytochrome P450 2A6 (Homo sapiens, UniProt P11509); experiment: Inhibition of CYP2A6 in human liver microsomes assessed as coumarin 7-hydroxylation after 20 mins by LC-MS/MS analysis; format: ADME
T2 sequence (P11509 whole entry): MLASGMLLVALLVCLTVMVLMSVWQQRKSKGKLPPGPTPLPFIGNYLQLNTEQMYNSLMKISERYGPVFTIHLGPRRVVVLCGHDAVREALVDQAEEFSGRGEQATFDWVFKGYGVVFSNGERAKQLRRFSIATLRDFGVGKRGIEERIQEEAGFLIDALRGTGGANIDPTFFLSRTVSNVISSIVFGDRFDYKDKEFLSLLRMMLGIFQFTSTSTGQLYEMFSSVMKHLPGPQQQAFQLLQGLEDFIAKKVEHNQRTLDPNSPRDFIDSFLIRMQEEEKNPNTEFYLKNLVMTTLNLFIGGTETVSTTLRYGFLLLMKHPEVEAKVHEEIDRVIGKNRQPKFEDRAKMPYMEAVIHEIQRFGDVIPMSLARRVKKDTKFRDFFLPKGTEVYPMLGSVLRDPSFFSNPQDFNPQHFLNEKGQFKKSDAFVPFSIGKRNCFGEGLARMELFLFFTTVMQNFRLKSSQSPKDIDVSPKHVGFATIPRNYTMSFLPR

Cytochrome P450 1A2 = target: T3, Cytochrome P450 1A2 (Homo sapiens, UniProt P05177); experiment: Inhibition of CYP1A2 in human liver microsomes assessed as phenacetin O-deethylation after 20 mins by LC-MS/MS analysis; format: ADME
T3 sequence (P05177 whole entry): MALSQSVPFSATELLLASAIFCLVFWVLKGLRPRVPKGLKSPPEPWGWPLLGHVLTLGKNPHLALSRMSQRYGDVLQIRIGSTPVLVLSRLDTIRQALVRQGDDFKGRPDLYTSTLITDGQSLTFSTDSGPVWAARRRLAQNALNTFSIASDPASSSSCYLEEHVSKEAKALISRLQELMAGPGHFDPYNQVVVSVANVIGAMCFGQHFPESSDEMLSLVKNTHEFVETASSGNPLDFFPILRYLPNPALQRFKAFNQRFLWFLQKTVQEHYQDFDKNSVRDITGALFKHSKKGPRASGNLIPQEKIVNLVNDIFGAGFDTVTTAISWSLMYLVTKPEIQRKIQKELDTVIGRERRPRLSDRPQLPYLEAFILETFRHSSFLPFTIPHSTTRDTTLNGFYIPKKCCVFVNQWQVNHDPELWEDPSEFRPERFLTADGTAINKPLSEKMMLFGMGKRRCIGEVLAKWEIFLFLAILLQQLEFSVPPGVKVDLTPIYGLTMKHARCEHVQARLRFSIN

Cytochrome P450 3A4 = Cytochrome P450 3A4 (Homo sapiens, UniProt P08684); experiment: Inhibition of CYP3A4 in human liver microsomes assessed as midazolam 1'-hydroxylation and testosterone 6beta-hydroxylation after 20 mins by LC-MS/MS analysis; format: ADME
Chain of Cytochrome P450 3A4 (P08684 whole entry): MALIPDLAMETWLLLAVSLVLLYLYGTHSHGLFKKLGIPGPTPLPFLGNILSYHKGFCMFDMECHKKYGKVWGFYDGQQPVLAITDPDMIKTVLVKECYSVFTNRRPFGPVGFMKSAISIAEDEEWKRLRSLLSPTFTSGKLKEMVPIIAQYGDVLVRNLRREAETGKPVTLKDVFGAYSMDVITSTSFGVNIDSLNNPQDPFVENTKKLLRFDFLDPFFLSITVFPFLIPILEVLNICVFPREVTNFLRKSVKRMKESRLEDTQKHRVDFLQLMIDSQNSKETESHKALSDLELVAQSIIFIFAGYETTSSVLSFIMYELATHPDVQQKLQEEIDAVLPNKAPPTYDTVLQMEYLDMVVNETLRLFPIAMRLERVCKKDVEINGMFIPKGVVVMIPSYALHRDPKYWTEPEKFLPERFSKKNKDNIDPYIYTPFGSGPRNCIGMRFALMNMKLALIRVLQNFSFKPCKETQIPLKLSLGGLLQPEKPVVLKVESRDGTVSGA

Cytochrome P450 2C19 = Cytochrome P450 2C19 (Homo sapiens, UniProt P33261); experiment: Inhibition of CYP2C19 in human liver microsomes assessed as S-mephenytoin 4'-hydroxylation after 20 mins by LC-MS/MS analysis; format: ADME
Chain of Cytochrome P450 2C19 (P33261 whole entry): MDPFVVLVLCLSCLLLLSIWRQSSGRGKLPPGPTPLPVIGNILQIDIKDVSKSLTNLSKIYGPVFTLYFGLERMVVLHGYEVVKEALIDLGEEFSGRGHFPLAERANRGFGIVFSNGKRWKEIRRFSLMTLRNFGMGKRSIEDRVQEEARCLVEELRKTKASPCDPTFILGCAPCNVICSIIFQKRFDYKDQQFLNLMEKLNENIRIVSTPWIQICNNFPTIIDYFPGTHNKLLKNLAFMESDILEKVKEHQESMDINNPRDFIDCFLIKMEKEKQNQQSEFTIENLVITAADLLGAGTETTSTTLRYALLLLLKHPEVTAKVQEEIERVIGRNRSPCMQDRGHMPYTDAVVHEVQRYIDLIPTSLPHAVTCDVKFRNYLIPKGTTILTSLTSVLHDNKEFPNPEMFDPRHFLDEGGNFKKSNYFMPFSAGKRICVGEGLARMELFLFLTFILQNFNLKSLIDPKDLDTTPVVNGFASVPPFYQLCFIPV

Cytochrome P450 2D6 = Cytochrome P450 2D6 (Homo sapiens, UniProt P10635); experiment: Inhibition of CYP2D6 in human liver microsomes assessed as bufuralol 1'-hydroxylation after 20 mins by LC-MS/MS analysis; format: ADME
Chain of Cytochrome P450 2D6 (P10635 whole entry): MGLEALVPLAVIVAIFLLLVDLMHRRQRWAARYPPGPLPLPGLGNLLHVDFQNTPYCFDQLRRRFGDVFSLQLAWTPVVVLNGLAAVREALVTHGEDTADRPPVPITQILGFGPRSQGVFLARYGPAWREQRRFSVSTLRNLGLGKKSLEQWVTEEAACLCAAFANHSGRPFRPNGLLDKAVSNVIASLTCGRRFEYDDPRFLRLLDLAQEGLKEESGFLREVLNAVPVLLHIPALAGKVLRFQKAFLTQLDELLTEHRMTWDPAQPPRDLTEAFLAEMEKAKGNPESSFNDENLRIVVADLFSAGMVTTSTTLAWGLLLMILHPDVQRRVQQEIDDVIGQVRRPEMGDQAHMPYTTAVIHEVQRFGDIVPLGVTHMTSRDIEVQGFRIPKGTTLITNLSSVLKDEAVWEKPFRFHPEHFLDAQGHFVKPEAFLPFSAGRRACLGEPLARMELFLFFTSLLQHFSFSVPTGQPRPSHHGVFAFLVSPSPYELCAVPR

Cytochrome P450 2C9 = Cytochrome P450 2C9 (Homo sapiens, UniProt P11712); experiment: Inhibition of CYP2C9 in human liver microsomes assessed as diclofenac 4'-hydroxylation after 20 mins by LC-MS/MS analysis; format: ADME
Chain of Cytochrome P450 2C9 (P11712 whole entry): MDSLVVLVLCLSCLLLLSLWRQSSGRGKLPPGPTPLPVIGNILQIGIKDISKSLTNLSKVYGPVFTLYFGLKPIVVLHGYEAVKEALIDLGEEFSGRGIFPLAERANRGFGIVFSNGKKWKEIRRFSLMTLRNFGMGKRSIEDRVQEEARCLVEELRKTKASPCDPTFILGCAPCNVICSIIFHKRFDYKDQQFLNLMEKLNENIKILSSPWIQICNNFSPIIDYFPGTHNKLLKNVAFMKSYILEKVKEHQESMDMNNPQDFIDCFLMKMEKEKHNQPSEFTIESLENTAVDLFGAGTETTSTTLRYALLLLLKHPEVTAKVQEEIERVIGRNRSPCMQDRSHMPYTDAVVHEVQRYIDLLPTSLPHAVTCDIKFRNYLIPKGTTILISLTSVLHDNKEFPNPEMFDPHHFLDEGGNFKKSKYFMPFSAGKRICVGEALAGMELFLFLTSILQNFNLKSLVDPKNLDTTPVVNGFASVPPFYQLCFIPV

Cytochrome P450 2C8 = target: T4, Cytochrome P450 2C8 (Homo sapiens, UniProt P10632); experiment: Inhibition of CYP2C8 in human liver microsomes assessed as paclitaxel 6alpha-hydroxylation after 20 mins by LC-MS/MS analysis; format: ADME
T4 sequence (P10632 whole entry): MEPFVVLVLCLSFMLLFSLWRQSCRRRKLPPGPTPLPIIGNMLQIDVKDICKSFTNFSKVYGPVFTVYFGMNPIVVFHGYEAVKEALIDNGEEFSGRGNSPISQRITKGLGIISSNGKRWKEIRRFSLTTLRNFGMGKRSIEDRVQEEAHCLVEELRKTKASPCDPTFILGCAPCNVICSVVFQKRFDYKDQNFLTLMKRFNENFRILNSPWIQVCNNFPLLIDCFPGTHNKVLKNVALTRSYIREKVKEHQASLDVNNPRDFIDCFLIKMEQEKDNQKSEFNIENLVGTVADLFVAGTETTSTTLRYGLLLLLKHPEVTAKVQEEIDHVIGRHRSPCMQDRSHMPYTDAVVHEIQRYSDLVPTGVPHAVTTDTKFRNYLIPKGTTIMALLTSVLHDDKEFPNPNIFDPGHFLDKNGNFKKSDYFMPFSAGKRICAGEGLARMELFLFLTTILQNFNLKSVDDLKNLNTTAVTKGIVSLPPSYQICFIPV

[1] = Kinetic solubility of the compound in 0.01 M HCl at pH 2 after 2 hrs by HPLC analysis; format: physicochemical; conditions: read-out: Kinetic_solubility
[2] = Kinetic solubility of the compound in phosphate buffered saline at pH 7.4 after 2 hrs by HPLC analysis; format: physicochemical; conditions: read-out: Kinetic_solubility
Plasmodium falciparum [3] = experiment: Resistance index, ratio of IC50 for chloroquine-resistant Plasmodium falciparum K1 to IC50 for chloroquine-sensitive Plasmodium falciparum 3D7; format: functional
Plasmodium falciparum [4] = experiment: Antiplasmodial activity against chloroquine-resistant Plasmodium falciparum W2 after 24 hrs by [3H]hypoxanthine incorporation assay; format: functional, organism-based
Procedure, shortened: (§1)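 Antiplasmodial testing was done at the Swiss Tropical and Public Health Institute. Chloroquine, the reference drug, was tested as its diphosphate salt.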

Plasmodium falciparum [5] = experiment: Antiplasmodial activity against chloroquine-resistant Plasmodium falciparum K1 after 24 hrs by [3H]hypoxanthine incorporation assay; format: functional, organism-based; procedure, shortened: as §1
Plasmodium falciparum [6] = experiment: Antiplasmodial activity against chloroquine-sensitive Plasmodium falciparum 3D7 after 24 hrs by [3H]hypoxanthine incorporation assay; format: functional, organism-based; procedure, shortened: as §1

Chain of Cytochrome P450 2E1 (P05181 whole entry): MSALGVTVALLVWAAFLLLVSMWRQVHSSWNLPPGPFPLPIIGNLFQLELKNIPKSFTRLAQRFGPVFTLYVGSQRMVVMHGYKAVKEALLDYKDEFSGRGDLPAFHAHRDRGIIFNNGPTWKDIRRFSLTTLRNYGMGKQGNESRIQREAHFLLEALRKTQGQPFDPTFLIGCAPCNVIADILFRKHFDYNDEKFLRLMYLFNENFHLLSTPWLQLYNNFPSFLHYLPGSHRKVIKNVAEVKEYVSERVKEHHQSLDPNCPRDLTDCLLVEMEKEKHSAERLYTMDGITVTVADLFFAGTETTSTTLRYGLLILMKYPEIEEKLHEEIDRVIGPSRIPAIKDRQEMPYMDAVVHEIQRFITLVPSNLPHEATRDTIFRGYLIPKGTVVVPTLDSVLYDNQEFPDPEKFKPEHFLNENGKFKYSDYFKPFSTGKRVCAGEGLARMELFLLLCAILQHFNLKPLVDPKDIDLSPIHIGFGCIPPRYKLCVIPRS

Compound Cc1ccc(C(NCCNc2ccnc3cc(Cl)ccc23)c2nnnn2C(C)(C)C)cc1 (stereo unspecified) has an IC50 (CHO) of 185 µM, an IC50 (Cytochrome P450 2E1) of over 20 µM and an IC50 (Cytochrome P450 2B6) of over 20 µM. The IC50 (Cytochrome P450 2A6) was over 20 µM, the IC50 (Cytochrome P450 1A2) was over 20 µM and the IC50 (Cytochrome P450 3A4) was 0.17 µM. The IC50 (Cytochrome P450 2C19) was over 20 µM, the IC50 (Cytochrome P450 2D6) was 9.88 µM and the IC50 (Cytochrome P450 2C9) was 10.3 µM. The IC50 (Cytochrome P450 2C8) was 3.98 µM, the solubility kinetic at 2 h [1] was 127 µM (≈ 57.1 µg/mL) and the solubility kinetic at 2 h [2] was 39.6 µM (≈ 17.8 µg/mL). For the same compound, the “Ratio IC50” value (Plasmodium falciparum [3]) was 2, the IC50 (Plasmodium falciparum [4]) was 0.0311 µM and the IC50 (Plasmodium falciparum [5]) was 0.002 µM. It also gave an IC50 (Plasmodium falciparum [6]) of 0.001 µM.
